Assay results gathered from unrelated publications.
Each line is one published result; the experiments were not run side by side.
FLT3: Receptor-type tyrosine-protein kinase FLT3 (FLT3, Homo sapiens, UniProt P36888)
FLT3 N841I: Receptor-type tyrosine-protein kinase FLT3 (FLT3, Homo sapiens, UniProt P36888, N841I)

Structure (SMILES)	target	assay	setting	quantity	result
Cn1cncc1[C@@](O)(COc1ccc(C#N)cc1-c1ccc(OC(F)(F)F)cc1)c1ccc(C#N)cc1	Receptor-type tyrosine-protein kinase FLT3 (FLT3, Homo sapiens, UniProt P36888, ITD)	cell-free assay, competition with immobilised ligand	1 µM	remaining binding	89%
COc1ncccc1-c1cnn2ccc(N3CCN(C(=O)OC(C)C)CC3)nc12	FLT3	binding, competition with immobilised ligand	1 µM	remaining binding	100%
N#CC1(c2ccccn2)CCN(Cc2cc(C(=O)O)c(=O)n3ccccc23)CC1	Receptor-type tyrosine-protein kinase FLT3 (FLT3, Homo sapiens, UniProt P36888, F691L/ITD)	cell-free assay, competition with immobilised ligand	1 µM	remaining binding	100%
Cn1cc(-c2cc(F)cc(N3CCn4c(cc5c4CCCC5)C3=O)c2CO)cc(Nc2ccc(N3CCN(C4COC4)CC3)cn2)c1=O	FLT3	enzyme activity, inhibitor	0.1 µM	inhibition	12%
Cc1nn(C)cc1-c1nc2c(N3CCN(Cc4ccc(Cl)cc4)CC3)c(Cl)cnc2[nH]1	FLT3 N841I	binding, competition with immobilised ligand	1 µM	remaining binding	0%
C#Cc1n[nH]c2c(-c3cn([C@@H](C)c4ccccc4)c(=O)[nH]c3=O)cc(F)cc12	FLT3	enzyme activity, inhibitor	0.1 µM	inhibition	4.9%
CC(C)(C)c1cc(C=C(C#N)C#N)cc(Br)c1O	FLT3	enzyme activity, inhibitor	0.5 µM	remaining activity	102%
Nc1ncc(-c2nc(N3CCOCC3)nc(N3CCOCC3)n2)c(C(F)F)n1	FLT3 N841I	binding, competition with immobilised ligand	10 µM	remaining binding	46%
O=c1[nH]c2ccccc2n1C1CCN(Cc2ccc(-c3[nH]c4cc5ncnc5cc4nc3-c3ccccc3)cc2)CC1	FLT3	cell-free assay	0.5 µM	remaining signal	94.6%
Cn1cc(-c2cccc(N3CCc4c(sc5c4CC(C)(C)C5)C3=O)c2CO)cc(Nc2ccncn2)c1=O	FLT3	enzyme activity, inhibitor	1 µM	inhibition	-6%
C#Cc1n[nH]c2c(-c3cn(C(C)c4ccccn4)c(=O)[nH]c3=O)cc(F)cc12 (centres unmarked)	FLT3	enzyme activity, inhibitor	1 µM	inhibition	8%
